Consider 16 molecules from PubChem BioAssay.

By viability is commonly meant a read-out of living cells in per cent, often relative to untreated cells. The inhibition is the drop in the measured response relative to a control, in per cent.

Activity calls are given as the source filed them.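 The calls were made as follows, unless noted: active = viability at or under a set limit in both replicates, limit being median viability minus 3 SD (cut at about 48% in these data, passing the limit was not always enough); inconclusive = at or under the limit in just one replicate; inactive = at or above the limit in both replicates.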

The nature of assay [1]: HUVEC growth inhibition – cell-based, human, primary screen (AID 575;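 active = viability at or below 30% in both replicate assays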;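 also: 100% = median of untreated cell wells with 0.1% DMSO on each plate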). To be noted: HUVEC proliferation, CellTiter-Glo luminescence, 72 h; at 10 µM; stronger effect = lower value. The method in brief: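 Assay system: primary human umbilical vein endothelial cells / Buffer or medium: endothelial basal medium with 2% FBS plus growth supplements / Compound dosing: one dose, 10 µM final, 0.1% DMSO / Timing: 72 h treatment at 37 °C / Signal: CTG luminescence / Benchmarks: 32 DMSO-only cell-control wells (high), 32 MePR drug-control wells (low) per plate / Plate: collagen-coated 384-well format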

Assay [2] in a line: H69AR cell proliferation blockers – human, duplicate replicates, primary screen (AID 580).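 Also: 100% = mean luminescence of untreated wells and 0% = no signal.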 To be noted: H69AR lung tumor cells viability, ATP luminescence, 72 h; at 10 µM; stronger effect = lower value.
Assay [3] is described as follows: MRP1 drug-resistance reversers in H69AR cells – cell-based, doxorubicin co-treatment, pilot screen (AID 601;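 active = viability loss from added drug above about 55%, and viability with drug at most 40%, in both replicates, limit read from the data, passing the limit was not always enough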). To be noted: CellTiter-Glo, 72 h, at 10 µM; for differential viability (reversal): stronger effect = higher value.
The nature of assay [4]: yeast transport mutant growth inhibition pilot in 384-well plates, post-Golgi transport modulator project (AID 636; in the data active = inhibition above about 31%). As to conditions: absorbance 615 nm, about 18 h, stronger effect = higher value.
Assay [5] can be described thus: growth suppression of yeast trafficking mutant, preliminary HTS, modulators of trafficking downstream of Golgi apparatus project, 1536-format plate, OD 615 nm (AID 637; in the data active = inhibition above about 30%). As to conditions: yeast transport mutant growth, absorbance 615 nm, 18 h; stronger effect = higher value.
Where [6] appears, read: H69AR cells + 2 uM doxorubicin, measured here: viability with 2 uM doxorubicin, stronger effect = lower value.
[7] abbreviates: H69AR cells, compound alone cytotoxicity.

On to `CCCC(=O)Nc1ccccc1NC(=O)CCC`, for which the viability in assay [1] was 108% (inactive); in assay [2] it was 96% (inactive); in assay [3] (setting [6]), 88.8%; in assay [3] (setting [7]) it was 96%. In addition, the differential viability (reversal) in assay [3] (H69AR cells + 2 uM doxorubicin) was 7.25% (inactive). Also, the inhibition is -2.24% (inactive) in assay [4] and -2.38% (inactive) in assay [5].
As to `CCOc1ccccc1OCC(=O)NCc1ccco1`, the viability in assay [1] is 84.3% (inactive); in assay [2], 85.3% (inactive); in assay [3] (setting [6]), 85.1%; in assay [3] (setting [7]) it was 85.3%. For the same molecule, in assay [3] (H69AR cells + 2 uM doxorubicin), the differential viability (reversal) was 0.205% (inactive). Also, the inhibition was -3.6% (inactive) in assay [4] and -0.32% (inactive) in assay [5].
For `CCc1ccc(NC(=O)CS(=O)CC(=O)NCC2OCCc3ccccc32)cc1` (configuration not stated), the viability in assay [1] is 101% (inactive); in assay [2], 99.1% (inactive); in assay [3] (setting [6]), 95%; in assay [3] (setting [7]), 99.1%. In addition, the differential viability (reversal) in assay [3] (H69AR cells + 2 uM doxorubicin) is 4.08% (inactive). The inhibition in assay [4] was -0.93% (inactive); in assay [5], 1.75% (inactive).
Consider `Clc1ccccc1-c1nnc2sc(-c3ccccn3)nn12`, for which the viability in assay [1] was 93.8% (inactive); in assay [2], 86.3% (inactive); in assay [3] (setting [6]), 77.8%; in assay [3] (setting [7]) it was 86.3%. In addition, in assay [3] (H69AR cells + 2 uM doxorubicin), the differential viability (reversal) is 8.48% (inactive). Also, the inhibition in assay [4] is -1.97% (inactive); in assay [5], 4.6% (inactive).
`O=C(Cc1ccc(S(=O)(=O)N2CCCC2)s1)Nc1nc2c(s1)CCCC2`: the viability in assay [1] is 66.3% (inactive); in assay [2], 95.7% (inactive); in assay [3] (setting [6]) it was 94.7%; in assay [3] (setting [7]) it was 95.7%. For the same molecule, the differential viability (reversal) in assay [3] (H69AR cells + 2 uM doxorubicin) is 1% (inactive). Moreover, the inhibition in assay [4] was -1.17% (inactive); in assay [5], -6.83% (inactive).
Consider `Cc1ccc2nc(NC(=O)CN(C)S(=O)(=O)c3cccc4nsnc34)sc2c1`, for which the viability is 18.1% (active) in assay [1], 9.1% (active) in assay [2], 24.2% in assay [3] (setting [6]) and 9.1% in assay [3] (setting [7]). Besides, the differential viability (reversal) in assay [3] (H69AR cells + 2 uM doxorubicin) is -15.1% (inactive). Also, the inhibition was -4.27% (inactive) in assay [4] and -4.29% (inactive) in assay [5].
For `CCOC(=O)NC(=O)CSc1nnc(C)s1`, the viability in assay [1] was 115% (inactive); in assay [2] it was 105% (inactive); in assay [3] (setting [6]), 96.5%; in assay [3] (setting [7]), 105%. In assay [3] (H69AR cells + 2 uM doxorubicin), the differential viability (reversal) is 8.07% (inactive). The inhibition in assay [4] was -4.08% (inactive); in assay [5], 3.65% (inactive).
For the molecule `O=C1CCCc2nc(N3CCCCC3)sc21`, the viability in assay [1] is 88.9% (inactive); in assay [2], 82.8% (inactive); in assay [3] (setting [6]), 89.6%; in assay [3] (setting [7]), 82.8%. The differential viability (reversal) in assay [3] (H69AR cells + 2 uM doxorubicin) is -6.74% (inactive). Moreover, the inhibition in assay [4] was -0.27% (inactive); in assay [5] it was -0.95% (inactive).
For `CCOc1ccc(NC(=O)c2ccncc2)cc1`, the viability in assay [1] was 112% (inactive); in assay [2], 99.9% (inactive); in assay [3] (setting [6]), 88.5%; in assay [3] (setting [7]), 99.9%. For the same molecule, the differential viability (reversal) in assay [3] (H69AR cells + 2 uM doxorubicin) was 11.4% (inactive). Also, the inhibition in assay [4] was -2.89% (inactive); in assay [5], -0.63% (inactive).
Turning to `Cc1ccc(NC(=O)COc2nc(C)cs2)cc1`, the viability in assay [1] is 97.5% (inactive); in assay [2], 91.5% (inactive); in assay [3] (setting [6]), 87.6%; in assay [3] (setting [7]), 91.5%. In addition, the differential viability (reversal) in assay [3] (H69AR cells + 2 uM doxorubicin) was 3.88% (inactive). Besides, the inhibition is -3.64% (inactive) in assay [4] and 2.7% (inactive) in assay [5].
For the molecule `O=C(Nc1ncnc2sc3c(c12)CCCCC3)c1ccco1`, the viability in assay [1] was 91.5% (inactive); in assay [2] it was 73.8% (inactive); in assay [3] (setting [6]) it was 74.5%; in assay [3] (setting [7]), 73.8%. Also, the differential viability (reversal) in assay [3] (H69AR cells + 2 uM doxorubicin) was -0.73% (inactive). Also, the inhibition in assay [4] is -2.08% (inactive); in assay [5], 3.65% (inactive).
Consider `CC1CN(c2nc3ccccc3nc2C(C#N)C(=O)NCc2ccc3c(c2)OCO3)CC(C)O1` (configuration not stated), for which the viability in assay [1] was 84.6% (inactive); in assay [2], 91.2% (inactive); in assay [3] (setting [6]) it was 96.6%; in assay [3] (setting [7]) it was 91.2%. In addition, the differential viability (reversal) in assay [3] (H69AR cells + 2 uM doxorubicin) was -5.39% (inactive). The inhibition is -4.93% (inactive) in assay [4] and 4.76% (inactive) in assay [5].
`Cc1cccc(NC(=O)CN(C)S(=O)(=O)c2ccccc2)n1`: the viability in assay [1] was 107% (inactive); in assay [2], 95.2% (inactive); in assay [3] (setting [6]), 85.4%; in assay [3] (setting [7]) it was 95.2%. For the same molecule, in assay [3] (H69AR cells + 2 uM doxorubicin), the differential viability (reversal) was 9.79% (inactive). Besides, the values for the inhibition in assay [4] and in assay [5] were -6.18% (inactive) and 2.54% (inactive), respectively.
`CCc1cc(-c2[nH]ncc2-c2ccc3c(c2)OCO3)c(O)cc1O`: the viability in assay [1] is 4.08% (active); in assay [2], 23.3% (active); in assay [3] (setting [6]), 37.5%; in assay [3] (setting [7]) it was 23.3%. In addition, the differential viability (reversal) in assay [3] (H69AR cells + 2 uM doxorubicin) is -14.2% (inactive). Moreover, the inhibition in assay [4] is 4.94% (inactive); in assay [5], 27.1% (inactive).
As to `O=C(NC12CC3CC(CC(C3)C1)C2)N1CCN(C(=O)C2CCCO2)CC1` (configuration not stated), the viability in assay [1] was 111% (inactive); in assay [2] it was 95.6% (inactive); in assay [3] (setting [6]), 84.4%; in assay [3] (setting [7]) it was 95.6%. Also, the differential viability (reversal) in assay [3] (H69AR cells + 2 uM doxorubicin) was 11.2% (inactive). Further, the inhibition was -7.07% (inactive) in assay [4] and 5.24% (inactive) in assay [5].
In the case of `O=C1C2ON(c3ccccc3)C(c3cccnc3)C2C(=O)N1c1ccccc1` (configuration not stated), the viability was 104% (inactive) in assay [1], 89.8% (inactive) in assay [2], 87.1% in assay [3] (setting [6]) and 89.8% in assay [3] (setting [7]). For the same molecule, in assay [3] (H69AR cells + 2 uM doxorubicin), the differential viability (reversal) was 2.77% (inactive). Moreover, the inhibition in assay [4] was -1.45% (inactive); in assay [5], -10.3% (inactive).
